Assay results: ChEMBL document CHEMBL1142089, “High-level telithromycin resistance in a clinical isolate of Streptococcus pneumoniae” (2007)
Converted amounts (≈) assume the structure as drawn.

Assays:
Assay type in all cases: functional
[1] = tested on: Streptococcus pneumoniae; assay: Antimicrobial activity against Streptococcus pneumoniae PC13 isolate with L4 69GTG71 to TPS mutation
Outline: (§1)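 MIC by agar dilution per CLSI guidelines, also by Etest. Pneumococci grown at 37°C in 5% CO2 on Mueller-Hinton agar with 5% horse blood. Interpreted with CLSI breakpoints; for telithromycin ≤1 μg/ml susceptible, 2 μg/ml intermediate, ≥4 μg/ml resistant.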

[2] = tested on: Streptococcus pneumoniae; assay: Antimicrobial activity against Streptococcus pneumoniae BSF-11524 isolate with erm(B) and L4 mutation; outline: as §1
[3] = tested on: Streptococcus pneumoniae; assay: Antimicrobial activity against Streptococcus pneumoniae R6 transformants; outline: as §1
[4] = tested on: Streptococcus pneumoniae; assay: Antimicrobial activity against Streptococcus pneumoniae PC13 isolate with L4 mutation; outline: as §1
[5] = tested on: Streptococcus pneumoniae; assay: Antimicrobial activity against Streptococcus pneumoniae R6 with L4 69GTG71 to TPS mutation; outline: as §1
[6] = tested on: Streptococcus pneumoniae; assay: Antimicrobial activity against Streptococcus pneumoniae R6 with L4 mutation; outline: as §1
[7] = tested on: Streptococcus pneumoniae; assay: Antimicrobial activity against Streptococcus pneumoniae PC13 isolate with erm(B) mutation; outline: as §1
[8] = tested on: Streptococcus pneumoniae; assay: Antimicrobial activity against Streptococcus pneumoniae PC13 transformants; outline: as §1

Row | SMILES | MIC [1] | MIC [2] | MIC [3] | MIC [4] | MIC [5] | MIC [6] | MIC [7] | MIC [8]
1 | O=C(N[C@H](CO)[C@H](O)c1ccc([N+](=O)[O-])cc1)C(Cl)Cl [CHLORAMPHENICOL] | 12 µg/mL (≈ 37.1 µM) | 2 µg/mL (≈ 6.19 µM) | 1.5 µg/mL (≈ 4.64 µM) | 12 µg/mL (≈ 37.1 µM) | 2 µg/mL (≈ 6.19 µM) | 2 µg/mL (≈ 6.19 µM) | 12 µg/mL (≈ 37.1 µM) | 12 µg/mL (≈ 37.1 µM)
2 | CC[C@H]1OC(=O)[C@H](C)[C@@H](O[C@H]2C[C@@](C)(OC)[C@@H](O)[C@H](C)O2)[C@H](C)[C@@H](O[C@@H]2O[C@H](C)C[C@H](N(C)C)[C@H]2O)[C@](C)(OC)C[C@@H](C)C(=O)[C@H](C)[C@@H](O)[C@]1(C)O [CLARITHROMYCIN] | > 256 µg/mL | > 256 µg/mL | 0.06 µg/mL (≈ 0.0802 µM) | > 256 µg/mL | 24 µg/mL (≈ 32.1 µM) | 24 µg/mL (≈ 32.1 µM) | > 256 µg/mL | > 256 µg/mL
3 | CC[C@H]1OC(=O)[C@H](C)C(=O)[C@H](C)[C@@H](O[C@@H]2O[C@H](C)C[C@H](N(C)C)[C@H]2O)[C@](C)(OC)C[C@@H](C)C(=O)[C@H](C)[C@H]2N(CCCCn3cnc(-c4cccnc4)c3)C(=O)O[C@]12C [TELITHROMYCIN] | > 256 µg/mL | > 256 µg/mL | 0.015 µg/mL (≈ 0.0185 µM) | > 256 µg/mL | 0.12 µg/mL (≈ 0.148 µM) | 0.12 µg/mL (≈ 0.148 µM) | 1 µg/mL (≈ 1.23 µM) | 0.06 µg/mL (≈ 0.0739 µM)
4 | CC[C@H]1OC(=O)[C@H](C)[C@@H](O[C@H]2C[C@@](C)(OC)[C@@H](O)[C@H](C)O2)[C@H](C)[C@@H](O[C@@H]2O[C@H](C)C[C@H](N(C)C)[C@H]2O)[C@](C)(O)C[C@@H](C)CN(C)[C@H](C)[C@@H](O)[C@]1(C)O [AZITHROMYCIN] | > 256 µg/mL | > 256 µg/mL | 0.25 µg/mL (≈ 0.334 µM) | > 256 µg/mL | > 256 µg/mL | > 256 µg/mL | > 256 µg/mL | > 256 µg/mL
5 | CC[C@H]1OC(=O)[C@H](C)[C@@H](O[C@H]2C[C@@](C)(OC)[C@@H](O)[C@H](C)O2)[C@H](C)[C@@H](O[C@@H]2O[C@H](C)C[C@H](N(C)C)[C@H]2O)[C@](C)(O)C[C@@H](C)C(=O)[C@H](C)[C@@H](O)[C@]1(C)O [ERYTHROMYCIN] | > 256 µg/mL | > 256 µg/mL | 0.094 µg/mL (≈ 0.128 µM) | > 256 µg/mL | > 256 µg/mL | > 256 µg/mL | > 256 µg/mL | > 256 µg/mL
6 | CN(C)[C@@H]1C(O)=C(C(N)=O)C(=O)[C@@]2(O)C(O)=C3C(=O)c4c(O)cccc4[C@@](C)(O)[C@H]3C[C@@H]12 [TETRACYCLINE] | 8 µg/mL (≈ 18 µM) | 12 µg/mL (≈ 27 µM) | 0.094 µg/mL (≈ 0.212 µM) | 12 µg/mL (≈ 27 µM) | 0.06 µg/mL (≈ 0.135 µM) | 0.094 µg/mL (≈ 0.212 µM) | 8 µg/mL (≈ 18 µM) | 12 µg/mL (≈ 27 µM)
7 | CCC[C@@H]1C[C@@H](C(=O)N[C@@H]([C@H]2O[C@H](SC)[C@H](O)[C@@H](O)[C@H]2O)[C@H](C)Cl)N(C)C1 [CLINDAMYCIN] | > 256 µg/mL | > 256 µg/mL | 0.06 µg/mL (≈ 0.141 µM) | > 256 µg/mL | 0.094 µg/mL (≈ 0.221 µM) | 0.125 µg/mL (≈ 0.294 µM) | > 256 µg/mL | > 256 µg/mL
